TAAR1 antag – antagonists of human TAAR1; Q96RJ0; CHO RD-HGA16 TAAR1, Fluo-8 calcium fluorescence, antagonist; inhibition, % at 3 µM; actives 1.5% (n = 360,000); AID 624466;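 active = inhibition above a per-plate cutoff, the mean inhibition of test compounds on that plate plus 3 SD, cut at about 49% in these data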;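 note: 0% = DMSO plus EC80 beta-PEA response and 100% = DMSO alone without agonist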
Target sequence (Q96RJ0 whole entry, looked up): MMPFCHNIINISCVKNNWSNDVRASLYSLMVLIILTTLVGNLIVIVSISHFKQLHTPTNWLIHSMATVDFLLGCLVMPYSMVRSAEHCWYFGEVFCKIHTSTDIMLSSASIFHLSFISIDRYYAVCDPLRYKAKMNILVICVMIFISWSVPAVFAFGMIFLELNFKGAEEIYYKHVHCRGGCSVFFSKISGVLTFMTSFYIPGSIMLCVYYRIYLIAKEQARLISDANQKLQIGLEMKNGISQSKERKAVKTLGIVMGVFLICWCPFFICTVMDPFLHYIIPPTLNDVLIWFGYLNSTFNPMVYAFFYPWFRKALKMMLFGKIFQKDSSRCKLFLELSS
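System: RD-HGA16 CHO cells with stable hTAAR1 and Gα16 | Probe or stimulus: EC80 β-phenethylamine stimulus | Dosing: 3 µM, single point | Times: Dye loading 75 min at 37 °C, then 30 min room temperature | Measured by: Fluo-8 calcium-sensitive fluorescence | Read-out basis: % inhibition of agonist calcium response | Replicates: n of 1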
OX1R antag-1 – antagonists of human orexin 1 receptor (OX1R); actives 1.8% (n = 330,000); inhibition, % at 6.6 µM; OX1R-expressing cells, FRET antagonist read-out; O43613; in the data active = inhibition mostly above about 38%, no sharp cut-off; inactive = mostly below about 40%;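 note: 0% = agonist challenge alone and 100% = reference antagonist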
Target sequence (O43613 whole entry, looked up): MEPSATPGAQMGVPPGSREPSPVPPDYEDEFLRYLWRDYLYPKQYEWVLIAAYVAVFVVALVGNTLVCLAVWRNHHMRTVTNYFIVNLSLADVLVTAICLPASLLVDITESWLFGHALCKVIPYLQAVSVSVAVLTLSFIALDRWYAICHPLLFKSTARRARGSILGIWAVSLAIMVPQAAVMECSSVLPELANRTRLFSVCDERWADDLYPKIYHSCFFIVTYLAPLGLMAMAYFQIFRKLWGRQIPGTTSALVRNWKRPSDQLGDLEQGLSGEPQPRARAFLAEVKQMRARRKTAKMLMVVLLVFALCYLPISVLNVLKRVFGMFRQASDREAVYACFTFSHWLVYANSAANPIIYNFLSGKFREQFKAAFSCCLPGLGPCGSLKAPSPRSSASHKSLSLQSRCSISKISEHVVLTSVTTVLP
TAAR1 ag – human TAAR1 agonism; Q96RJ0; CHO RD-HGA16 TAAR1, Fluo-8 calcium fluorescence; vehicle wells 0%, saturating PEA agonist 100%; activation, % at 3 µM; actives 0.99% (n = 360,000);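 active = activation above the mean activation of all test compounds in the run plus 3 SD, cut at about 38% in these data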
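System: CHO-derived RD-HGA16 cells with stable Gα16 and human TAAR1 / Times: 17-24 h plating, Fluo-8 75 min 37 °C, 30 min RT / Technique: calcium-sensitive Fluo-8 signal, excitation 470-495, emission 515-575 nm / Measure: % activation relative to PEA EC100 response / Benchmarks: DMSO and PEA EC100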
CHO parental Ca – counter-screen: ATP calcium response change in parental CHO cells | actives 0.63% (n = 330,000) | parental CHO-K1, ATP-induced calcium, Fluo-8 fluorescence | inhibition, % at 5.6 µM;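 active = inhibition above that plate's mean sample inhibition plus 3 SD, cut at about 26% in these data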;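 note: 0% = ATP-challenged DMSO wells and 100% = DMSO wells without ATP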
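Material – parental CHO cells · Reagent – ATP stimulus · Compound – single nominal dose of 5.6 µM per compound · Detection – Fluo-8 fluorescence · Read-out basis – percent inhibition of calcium signal · Controls – ATP-challenged DMSO wells low, unchallenged DMSO wells high · Repeats – no replicates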
OX1R antag-2 – blocks the human orexin 1 receptor; actives 0.43% (n = 330,000); O43613; inhibition, % at 5 µM; CHO/OX1R cells, Fluo-8 calcium fluorescence, orexin A; AID 434989;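 active = inhibition above its plate's threshold, mean inhibition of all tested compounds on the plate plus 3 SD, cut at about 37% in these data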;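 note: 0% = orexin A challenge wells and 100% = SB-334867-A antagonist wells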
NTR1 ag – NTR1 (human) agonism | P30989 | NTR1-U2OS beta-arrestin-GFP spot imaging, agonist mode | activation, % at 20 µM | actives 0.17% (n = 330,000) | AID 493036;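 active = activation at or above 40% of the spot to cytoplasm intensity ratio, with at least 20 cells analyzed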;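 note: 0% = DMSO without peptide and 100% = 100 nM NTR1 peptide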
TAAR1 nonsel count – counter-screen for TAAR1 antagonists: nonselective antagonists | shares compounds with TAAR1 antag | counterscreen cell line, calcium fluorescence, antagonist mode | inhibition, % at 3 µM | actives 77% (n = 2,400) | AID 651780; in the data active = inhibition above about 22%;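 note: CHO-Ga16 host cells stimulated with ATP at an EC80 level; 0% = agonist EC80 plus vehicle and 100% = vehicle without agonist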
TAAR1 antag conf – confirmation of human TAAR1 antagonists. shares compounds with TAAR1 antag. TAAR1-expressing cells, fluorescence antagonist read-out. inhibition, % at 3 µM. actives 40% (n = 2,400); in the data active = inhibition above about 49%;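 note: CHO-Ga16 host cells challenged with agonist PEA near its EC80; 0% = agonist at EC80 plus vehicle and 100% = vehicle with no agonist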
Ga16 ag counter-1 – counter-screen for TAAR1 antagonists: nonselective Ga16 agonists. shares compounds with TAAR1 antag. Ga16-expressing cells, calcium fluorescence, agonist counterscreen. activation, % at 3 µM. actives 18% (n = 2,400). AID 651953; in the data active = activation above about 12%;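 note: 0% = vehicle wells and 100% = saturating stimulus response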
TAAR1 ag count – counter-screen for human TAAR1 antagonists: TAAR1 agonists; shares compounds with TAAR1 antag; hTAAR1 cell line, fluorescence activation, agonist mode; activation, % at 3 µM; actives 2% (n = 2,400); AID 651955; in the data active = activation above about 37%;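 note: CHO cells stably expressing TAAR1 with calcium dye readout; 0% = DMSO vehicle and 100% = full agonist response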
TAAR1 ag conf – human TAAR1 agonism, confirmed; activation, % at 3 µM; CHO RD-HGA16 TAAR1, Fluo-8 calcium fluorescence; scaled: DMSO 0%, maximal phenethylamine 100%; shares compounds with TAAR1 ag; actives 82% (n = 2,400);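 active = activation above a cutoff set at the run's mean compound activation plus 3 SD, cut at about 39% in these data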
Ga16 ag counter-2 – counter-screen for TAAR1 agonists: nonselective agonists in parental cells. shares compounds with TAAR1 ag. CHO-Ga16 parental, Fluo-8 calcium fluorescence; normalized to maximal ATP response, DMSO zero. activation, % at 3 µM. actives 50% (n = 2,400);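 active = activation above the run cutoff, the mean activation over all tested wells plus 3 SD, cut at about 12% in these data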;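 note: 0% = DMSO wells and 100% = maximal ATP response on the peak over basal ratio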
TAAR1 desens – TAAR1 response desensitization, agonist counter-screen | shares compounds with TAAR1 ag | CHO RD-HGA16 hTAAR1, Fluo-8 calcium, beta-PEA response inhibition | inhibition, % at 3 µM | actives 46% (n = 2,400) | AID 651951;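 active = inhibition above the run cutoff, the mean inhibition of all test compounds plus 3 SD, cut at about 49% in these data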;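 note: beta-PEA stimulus applied at its EC80; loss of beta-PEA calcium signal after compound pretreatment read as receptor desensitization; 0% = DMSO with beta-PEA at EC80 and 100% = DMSO alone without agonist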
Ga16 antag count – nonselective Ga16 antagonist in TAAR1 agonist counter-screen; shares compounds with TAAR1 ag; CHO-Ga16 ATP-induced calcium, Fluo-8 fluorescence; inhibition, % at 3 µM; actives 39% (n = 2,400);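 active = inhibition above the plate's mean compound inhibition plus 3 SD, computed per plate, cut at about 22% in these data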;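 note: 0% = EC80 ATP with DMSO and 100% = DMSO wells without ATP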
* marks the source's active call; other numbers are inactive results; · = no result given. An excerpt weighted towards active compounds, which were near 4% of everything screened.

SMILES	TAAR1 antag	OX1R antag-1	TAAR1 ag	CHO parental Ca	OX1R antag-2	NTR1 ag	TAAR1 ag conf	Ga16 ag counter-2	TAAR1 desens	Ga16 antag count	others
CCCCn1c(O)c(C(CC)=NCCc2ccccc2)c(=O)[nH]c1=O	70*	7	58*	-10	-14	4	68*	7	43	23*
O=P(Oc1ccccc1)(Oc1ccccc1)C(Nc1ccccc1)c1ccccc1 (stereo not drawn)	88*	11	1	-23	-31	21	·	·	·	·	TAAR1 nonsel count=25*;TAAR1 antag conf=57*;Ga16 ag counter-1=3;TAAR1 ag count=4
O=[N+]([O-])c1ccc(NCc2ccccc2)c2nonc12	107*	45	954*	94*	108*	-2	496*	650*	105*	103*
C=CCn1c(O)c(C(CC)=NCCc2ccccc2)c(=O)[nH]c1=O	30	19	74*	-9	-31	0	78*	5	40	5
CC1C=CCCC12C(=O)NC(=O)NC2=O (stereo not drawn)	-8	·	6	·	·	·	·	·	·	·
O=C(O)c1cc(S(=O)(=O)N2CC3CC(C2)c2cccc(=O)n2C3)ccc1F (stereo not drawn)	-20	·	2	·	·	·	·	·	·	·
Oc1ccccc1CN(CCc1ccccc1)Cc1ccccc1	32	30	49*	-36	-53	1	75*	16*	89*	14
C=CCn1c(C)c(C=C2C(=O)NC(=O)NC2=O)c2ccccc21	-21	11	3	-12	-18	2	·	·	·	·
Cn1c2ccccc2c2c(C(=O)N3CCC4(CC3)OCCO4)cn(C3CCCC3)c(=O)c21	56*	12	20	-10	-19	5	·	·	·	·	TAAR1 nonsel count=23*;TAAR1 antag conf=42;Ga16 ag counter-1=10;TAAR1 ag count=9
Cc1ccc(-n2c(CNCc3ccc(F)cc3)nc3ccccc3c2=O)cc1	6	·	0	·	·	2	·	·	·	·
COC(=O)C1=C(c2cc3ccccc3o2)C[C@@H]2CC[C@H]1N2C(=O)NCc1ccc(F)cc1	-8	32	11	-6	-25	-2	·	·	·	·
Nc1c(C(=O)NCCc2ccccc2)c2nc3ccccc3nc2n1CCN1CCOCC1	74*	12	71*	19	24	19	32	13*	47	43*
COc1cc(OC)c(OC)cc1CNCCc1cccc(F)c1	35	6	79*	-15	-15	-1	78*	12*	36	2
CCOc1ccc(NC(=O)c2c(C)nn(Cc3ccccc3)c2Cl)cc1	64*	2	54*	-7	-26	1	79*	43*	76*	46*
CN1C(=O)C(=CN2CCN(C(=O)c3ccco3)CC2)C(=O)N(C)C1=S	-9	6	53*	8	-1	1	75*	6	21	-1
COC(=O)C1=CCCN(C)C1	11	9	54*	-11	-6	5	88*	1	57*	4
c1ccc2c(c1)CC1CNCc3cccc(c31)S2 (stereo not drawn)	6	6	73*	-2	-13	-2	93*	5	79*	-3
N#Cc1ccc(NC(=S)N2Cc3cc(Br)ccc3-n3nncc3C2)cc1	9	·	8	·	·	·	·	·	·	·
CN1/C(=C\C=C2C(=O)NC(=S)NC2=O)C(C)(C)c2ccccc21	95*	·	308*	·	·	-3	191*	208*	90*	92*
O=C(NCCN1CCC2(CC1)C(=O)NCN2c1ccccc1)c1ccc(F)c(F)c1	103*	·	110*	·	·	·	102*	67*	104*	87*
c1ccc(Cc2cnc(N3CCNCC3)nc2)cc1	-18	·	45*	·	·	·	58*	0	19	5
CO[C@@H]1C=CC23c4cc5c(cc4CO[C@]2(O)CN(C)[C@H]3C1)OCO5 (stereo partly drawn)	2	10	16	3	18	2	·	·	·	·
CN(CCc1ccccc1)Cc1ccccc1[N+](=O)[O-]	-1	29	5	-5	-7	1	·	·	·	·
COc1ccc(C(c2nnnn2-c2c(C)cccc2C)N2CCC(n3c(=O)[nH]c4ccccc43)CC2)cc1 (stereo not drawn)	-31	·	3	·	·	·	·	·	·	·
CC(C)c1ccccc1NC1=NCCCS1	1	5	0	-14	-1	1	·	·	·	·
SMILES	TAAR1 antag	OX1R antag-1	TAAR1 ag	CHO parental Ca	OX1R antag-2	NTR1 ag	TAAR1 ag conf	Ga16 ag counter-2	TAAR1 desens	Ga16 antag count	others
CCC(=NCCc1ccccc1)c1c(O)n(C)c(=O)n(C)c1=O	-3	4	62*	2	2	0	61*	10	40	32*
CCOC(=O)c1c(-n2c(C)cc(C=C3C(=O)NC(=O)NC3=O)c2C)sc2c1CCCC2	35	15	47*	-19	-16	27	53*	28*	44	38*
CCOC(=O)c1cncn1[C@H](C)c1ccccc1	·	21	·	-14	-4	2	·	·	·	·
O=C(CN1CCOCC1)NCC(=O)Nc1ccc(Br)cc1C(=O)c1ccccc1	21	4	2	-12	-8	1	·	·	·	·
O=c1[nH]c(=S)[nH]c(O)c1N=Nc1cc2c(cc1[N+](=O)[O-])OCO2	-13	48	12	1	-6	0	·	·	·	·
CC1=CP(=O)(Oc2ccc([N+](=O)[O-])cc2)CC1 (stereo not drawn)	-1	·	1	·	·	·	·	·	·	·
O=C(CCc1ccccc1)N1Cc2cc(-c3ccccc3)ccc2-n2nncc2C1	21	·	0	·	·	·	·	·	·	·
